Measurements as given in article PMC8482496 (ACS Omega, 2021).

How the values were obtained:
S. aureus ThrRS = molecular target: T1, S. aureus ThrRS (Staphylococcus aureus, UniProt Q2FXP7); experiment: In vitro aminoacylation assay; type: biochemical; conditions: read-out: inhibition of S. aureus ThrRS
T1 sequence (Q2FXP7 1-645): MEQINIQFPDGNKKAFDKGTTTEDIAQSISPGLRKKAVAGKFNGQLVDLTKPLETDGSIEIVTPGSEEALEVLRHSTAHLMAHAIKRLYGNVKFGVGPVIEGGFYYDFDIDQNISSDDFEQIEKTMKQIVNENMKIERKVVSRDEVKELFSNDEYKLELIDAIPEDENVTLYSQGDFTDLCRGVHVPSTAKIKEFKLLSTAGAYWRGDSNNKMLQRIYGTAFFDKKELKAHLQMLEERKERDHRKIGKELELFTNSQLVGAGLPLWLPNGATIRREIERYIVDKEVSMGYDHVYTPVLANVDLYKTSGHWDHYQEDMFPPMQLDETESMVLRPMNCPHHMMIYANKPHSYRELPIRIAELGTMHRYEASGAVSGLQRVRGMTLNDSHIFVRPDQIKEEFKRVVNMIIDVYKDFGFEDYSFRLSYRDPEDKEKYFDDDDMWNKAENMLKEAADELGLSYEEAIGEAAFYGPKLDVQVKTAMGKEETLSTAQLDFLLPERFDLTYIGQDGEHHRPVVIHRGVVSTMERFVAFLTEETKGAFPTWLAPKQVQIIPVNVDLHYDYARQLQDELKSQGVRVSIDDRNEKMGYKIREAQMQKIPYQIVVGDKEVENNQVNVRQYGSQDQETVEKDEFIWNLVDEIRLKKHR
Method in brief: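 S. aureus ThrRS expressed in E. coli BL21(DE3)pLysS (0.25 mM IPTG, 3 h, 37 °C), purified on DEAE then heparin columns. Started with 10 mM ATP; 10 min, 37 °C; TCA-precipitated on filters, scintillation-counted; at least duplicates.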

HEK293 cells = experiment: MTT assay, cytotoxicity; type: cell-based, human; conditions: at a concentration of 100 μM; 72 h
Method in brief: (§1)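 HEK293 cells kept in DMEM with 10% FBS plus penicillin/streptomycin, 37 °C, 5% CO2. Seeded at 2 × 10^5 cells/mL and grown 24 h, then exposed 72 h to test compound in DMSO (final DMSO below 0.5%) at various concentrations. MTT (5 mg/mL solution) added for 4 h; formazan dissolved in DMSO, A540 read; viability expressed as percent of untreated control cells.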

MTT assay, cytotoxicity = type: cell-based, human; conditions: human, HEK293 cells
Method in brief: as §1

Row | inhibition at 100 µM (S. aureus ThrRS) | Structure (SMILES) | cytotoxicity toward HEK293 (HEK293 cells) | EC50 at 72 h (MTT assay, cytotoxicity) | decrease of the growth of HEK293 cells (HEK293 cells)
1 | 88.5% | COc1ccc(C(=O)CSc2nc3ccc([N+](=O)[O-])cc3s2)cc1 [compound 1, 1-(4-methoxy-phenyl)-2-(6-nitro-benzothiazol-2-ylsulfanyl)-ethanone] | not cytotoxic | – | –
2 | 85.6% | Cc1ccc([N+](=O)[O-])cc1NC(=O)COc1ccccc1C(C)(C)C [compound 2, 2-(2-tert-butyl-phenoxy)-N-(2-methyl-5-nitro-phenyl)-acetamide] | not cytotoxic | – | –
3 | 78.3% | CCOC(=O)c1c(-c2ccc(Cl)cc2)csc1NC(=O)CN1CC(C)OC(C)C1 (stereo not drawn) [compound 8, 4-(4-chloro-phenyl)-2-[2-(2,6-dimethyl-morpholin-4-yl)-acetylamino]-thiophene-3-carboxylic acid ethyl ester] | not cytotoxic | – | –
4 | 78.6% | Cc1cc(I)ccc1N1C(=O)CC(Sc2ncccc2C(=O)O)C1=O (stereo not drawn) [compound 11, 2-[1-(4-iodo-2-methyl-phenyl)-2,5-dioxo-pyrrolidin-3-ylsulfanyl]-nicotinic acid] | – | > 100 µM | 30%
